# Screens (PubChem BioAssay)
# UBC13 polyUb = blocks human UBC13 polyubiquitin chain formation | TR-FRET | inhibition, % at 20 µM | AID 485273 | P61088 | actives 0.47% (n = 330,000); in the data active = inhibition above about 45%, passing the limit was not always enough
# FID counter = fluorescent intercalator displacement, NS3 helicase counter-screen | DNA fluorescent intercalator displacement, fluorescence | inhibition, % at 7.9 µM | actives 0.17% (n = 290,000) | AID 1845; in the data active = inhibition above about 37%;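 also: 0% = vehicle and 100% = reference compound; higher means more ethidium bromide displaced from hairpin DNA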
# Neddyl block = cullin neddylation inhibition | actives 0.58% (n = 360,000) | calls only at 25 µM | TR-FRET cullin neddylation, biochemical | P61081+Q13564 | AID 651699; in the data active = inhibition above about 36%
# RAD52 anneal inh = RAD52 (human) annealing inhibition; P43351; recombinant RAD52 DNA annealing, FRET fluorescence; actives 0.46% (n = 360,000); inhibition, % at 18.7 µM;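 active = every replicate showing at least 50% inhibition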
# RAD54 branch = blocks human RAD54 Holliday junction branch migration; Q92698; FAM/BHQ fluorescence; inhibition, % at 10.4 µM; actives 0.14% (n = 360,000); AID 602329;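 active = mean normalized replicate activity at least 40 and at least half of replicates scoring 40 or more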;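 also: 0% = median of neutral control wells and 100% = median of positive control wells; inhibitors cause a drop in the FAM fluorescence signal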
# Apaf-1 inh = blocks human Apaf-1 apoptosome activity; O14727; reconstituted apoptosome caspase-3 activity, DEVD-Rh110 fluorescence; inhibition, % at 20 µM; actives 0.71% (n = 330,000); active = inhibition of at least 40% at 20 µM;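 also: plate controls were DMSO wells for no effect and DEVD-CHO caspase inhibitor wells for full effect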
# Target sequence (O14727 whole entry, looked up): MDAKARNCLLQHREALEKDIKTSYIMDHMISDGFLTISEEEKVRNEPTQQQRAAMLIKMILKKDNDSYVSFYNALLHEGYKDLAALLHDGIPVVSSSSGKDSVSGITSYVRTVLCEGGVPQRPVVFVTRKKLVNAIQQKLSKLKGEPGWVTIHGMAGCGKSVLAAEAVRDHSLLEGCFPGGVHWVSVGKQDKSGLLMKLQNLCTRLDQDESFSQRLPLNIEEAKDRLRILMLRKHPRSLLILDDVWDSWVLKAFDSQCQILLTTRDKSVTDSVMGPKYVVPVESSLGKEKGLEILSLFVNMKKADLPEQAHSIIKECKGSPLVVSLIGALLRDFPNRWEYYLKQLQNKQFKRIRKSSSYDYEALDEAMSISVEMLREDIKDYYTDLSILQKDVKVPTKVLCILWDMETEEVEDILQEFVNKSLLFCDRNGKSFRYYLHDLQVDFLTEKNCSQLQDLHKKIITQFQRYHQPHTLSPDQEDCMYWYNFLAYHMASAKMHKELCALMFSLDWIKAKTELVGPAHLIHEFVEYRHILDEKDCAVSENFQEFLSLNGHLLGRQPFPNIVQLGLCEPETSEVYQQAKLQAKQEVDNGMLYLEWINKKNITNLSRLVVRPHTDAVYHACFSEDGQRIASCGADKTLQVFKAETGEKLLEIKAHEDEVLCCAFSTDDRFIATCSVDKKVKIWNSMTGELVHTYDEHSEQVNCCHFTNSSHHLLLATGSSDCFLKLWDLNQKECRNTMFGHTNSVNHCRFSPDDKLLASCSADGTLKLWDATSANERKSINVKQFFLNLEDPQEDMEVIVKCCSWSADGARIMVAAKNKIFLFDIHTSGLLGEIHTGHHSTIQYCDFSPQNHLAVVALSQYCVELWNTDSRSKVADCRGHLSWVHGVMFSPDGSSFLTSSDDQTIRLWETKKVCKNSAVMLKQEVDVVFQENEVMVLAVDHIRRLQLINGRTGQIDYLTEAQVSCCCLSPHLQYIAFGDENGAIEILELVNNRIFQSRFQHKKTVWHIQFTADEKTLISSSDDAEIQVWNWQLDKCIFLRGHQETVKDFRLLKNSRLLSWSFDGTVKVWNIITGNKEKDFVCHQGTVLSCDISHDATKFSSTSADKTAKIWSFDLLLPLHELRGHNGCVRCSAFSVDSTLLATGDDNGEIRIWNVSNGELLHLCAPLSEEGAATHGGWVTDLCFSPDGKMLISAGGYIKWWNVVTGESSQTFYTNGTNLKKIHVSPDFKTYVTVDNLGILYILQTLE
#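 Material: cell-free apoptosome with Apaf-1, procaspase-3 and caspase-9; Buffer or medium: Hepes pH 7.5 with detergent and BSA; Reagent: cytochrome c trigger plus (Z-DEVD)2-Rh110 caspase-3 substrate; Times: compound with Apaf-1, dATP, procaspase-3 30 min, then 50 min reaction, room temperature; Technique: Rh110 fluorescence intensity.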
# Casp3 counter = inhibits human caspase-3 in UBC13 counter-screen; shares compounds with UBC13 polyUb; Recombinant caspase-3, Caspase-Glo 3/7 luminescence, 60 min; inhibition, % at 20 µM; actives 4% (n = 1,400); AID 488856;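 active = mean inhibition across replicates above about 26%, limit read from the data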;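 also: plate controls were DMSO with caspase-3 for no effect and DMSO wells lacking enzyme for full effect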
# UBC13 confirm = confirmation of human UBC13 polyubiquitin inhibitors | UBC13 polyubiquitination, TR-FRET, biochemical | inhibition, % at 10 µM | shares compounds with UBC13 polyUb | actives 68% (n = 1,400); in the data active = inhibition above about 45%
# Apaf-1 inh conf = Apaf-1 inhibition, single-dose confirmed; shares compounds with Apaf-1 inh; reconstituted apoptosome, caspase-3 DEVD-Rh110 fluorescence; inhibition, % at 20 µM; actives 25% (n = 1,800); AID 504614;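 active = mean inhibition of at least 40% at 20 µM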;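 also: plate controls were DMSO wells for no effect and DEVD-CHO caspase inhibitor control wells for full effect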
# Rh110 quench = Rh110 signal interference in Apaf-1 inhibitor counter-screen; activation (fluorescence interference), % at 20 µM; shares compounds with Apaf-1 inh; 1,800 tested, under 10 active; Rh110 fluorescence interference, quenched caspase reaction; AID 504615;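 active = signal rise of 40% or more at 20 µM, treated as a fluorescence artifact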
# Fluor interf inh = counter-screen for Apaf-1 inhibitors: fluorescence interference, dose response. shares compounds with Apaf-1 inh. fluorescence interference counterscreen, Apaf-1 assay format. IC50, µM. 460 tested, under 10 active. AID 588538; call rule not given here
# Active calls of the source: *; i = inactive; / = not tested or not shown; + = active, no number; ! = repeats disagree. Shown are actives, neighbours in structure and some others; about 1.6% of the full set was active somewhere.
SMILES,UBC13 polyUb,FID counter,Neddyl block,RAD52 anneal inh,RAD54 branch,Apaf-1 inh,others
CNCC(O)c1cc(OCc2ccccc2)c(OCc2ccccc2)cc1F (stereo unspecified),52.6*,/,i,40.5,-19.8,7.9,Casp3 counter=1.8;UBC13 confirm=38.6
S=C(NCCc1ccccc1)NCCc1cnc[nH]1,-4.4,2.7,i,-16.6,9.6,1.9,
COC(=O)[C@@H]1[C@@H](CO)[C@@H]2Cn3c(ccc(-c4ccccc4F)c3=O)[C@H]1N2Cc1ccncc1,/,/,/,106.9*,18.2,/,
O=C(Cc1ccccc1)N1CC2(C1)[C@H](c1ccccc1)[C@@H](CO)N2Cc1cccc(F)c1,/,/,/,-27.2,/,/,
CCNc1cc(N2CCN(C)CC2)ccc1[N+](=O)[O-],-80.9,5.0,i,-8.6,13.8,-0.7,
Cc1ccc(C(=O)N[C@@H](C)CN2C3=NC[C@H](Cc4ccccc4)N3C[C@H]2Cc2ccc(O)cc2)cc1Br,65.1*,/,/,/,/,28.3,Casp3 counter=2.5;UBC13 confirm=64.6*
O=C(Cc1ccccc1)N1C[C@@H]2[C@H](c3ccccc31)[C@@H](CO)N2Cc1ccccc1,/,/,/,-5.5,9.6,/,
Clc1ccc(COC(Cn2ccnc2)c2ccc(Cl)cc2Cl)cc1 (stereo unspecified),49.6*,-1.4,i,-3.2,4.1,39.6,Casp3 counter=3.2;UBC13 confirm=19.5
C[C@H](CO)N1C[C@H](C)[C@H](CN(C)C(=O)Oc2ccccc2)OCc2ccccc2-c2c(n(C)c3ccccc23)C1=O,/,/,/,12.4,/,/,
Clc1ccc(CSC(Cn2ccnc2)c2ccc(Cl)cc2Cl)cc1 (stereo unspecified),43.6,0.6,i,-12.3,2.8,39.1,
Clc1ccc(C(c2ccc(Cl)cc2)n2cc[n+](CC(OCc3ccc(Cl)cc3Cl)c3ccc(Cl)cc3Cl)c2)cc1 (stereo unspecified),104.2*,/,i,30.9,-5.8,89.5*,Casp3 counter=-3.0;UBC13 confirm=105.6*;Apaf-1 inh conf=78.9*;Rh110 quench=7.8;Fluor interf inh=>100
O=C(O)[C@H]1[C@H](CO)[C@H]2Cn3c(ccc(-c4ccccc4)c3=O)[C@@H]1N2CC1CCCCC1,/,/,/,0.4,0.1,/,
O=C1CCCN1C(=O)c1cncc(Br)c1,7.6,-1.4,i,/,/,1.3,
Nc1cncc(C(=O)O)c1,3.7,-3.7,i,-8.3,3.0,40.8*!,
CCCCn1c(=O)c(C(=O)Nc2ccccc2S(N)(=O)=O)c(O)c2ccccc21,52.7*,-6.4,i,/,7.0,10.8,Casp3 counter=-1.9;UBC13 confirm=15.2
O=C(Cc1ccncc1)N1CCCCN2[C@H](C1)[C@H](c1ccc(C#CC3(O)CCCC3)cc1)[C@@H]2CO,/,/,/,2.1,-2.7,/,
CCCCCn1c(=O)c(C(=O)Nc2ccccc2S(N)(=O)=O)c(O)c2ccccc21,7.5,-8.9,i,-12.2,/,12.7,
COC(=O)[C@@H]1[C@@H](CO)[C@@H]2Cn3c(ccc(C4=CCCCC4)c3=O)[C@H]1N2C(=O)NC(C)C,/,/,/,6.4,4.0,/,
Clc1ccc(CO/N=C(\Cn2ccnc2)c2ccc(Cl)cc2Cl)c(Cl)c1,51.3*,/,/,/,/,36.1,
COC(=O)[C@H]1[C@H](CO)[C@H]2Cn3c(ccc(C4=CCCC4)c3=O)[C@@H]1N2CC1CCCC1,/,/,/,-25.4,/,/,
Cn1c(=O)c2c(nc(N/N=C/c3c(O)n(C4CCCCC4)c(=S)[nH]c3=O)n2C)n(C)c1=O,-29.0,-30.1,+,-32.0,/,8.3,
O=C(Cc1ccccn1)N1CCCCN2[C@@H](CO)[C@H](c3ccc(C#Cc4ccccc4)cc3)[C@@H]2C1,/,/,/,-18.3,-5.6,/,
COC(=O)[C@@H]1[C@@H](CO)[C@@H]2Cn3c(ccc(-c4cccc(OC)c4)c3=O)[C@H]1N2CC1CC1,/,/,/,-6.9,-3.0,/,
CC=Cc1ccc2n(c1=O)C[C@@H]1[C@@H](CO)[C@H](C(=O)O)[C@H]2N1S(=O)(=O)c1ccccc1C (mixture of isomers),/,/,/,1.2,-15.2,/,
O=C1C(Cc2cnc[nH]2)NC(=S)N1c1ccccc1 (stereo unspecified),86.5*,-1.7,i,-16.2,-4.5,5.0,Casp3 counter=1.7;UBC13 confirm=103.8*
SMILES,UBC13 polyUb,FID counter,Neddyl block,RAD52 anneal inh,RAD54 branch,Apaf-1 inh,others
CCN1[C@@H]2c3ccc(-c4cccc(C(=O)N(C)C)c4)c(=O)n3C[C@H]1[C@H](CO)[C@H]2C(=O)OC,/,/,/,5.9,-19.6,/,
Cc1cccc(S(=O)(=O)N2[C@@H]3Cn4c(ccc(-c5ccncc5)c4=O)[C@H]2[C@@H](C(=O)O)[C@@H]3CO)c1,/,/,/,-25.6,0.5,/,
CCCN1[C@@H]2c3ccc(-c4ccc(F)cc4)c(=O)n3C[C@H]1[C@H](CO)[C@H]2C(=O)OC,/,/,/,56.7*,3.4,/,
Cc1ccc2c(c1)C1CN(C)CCC1N2C(=O)c1cccnc1Cl (stereo unspecified),12.4,-0.4,i,2.7,/,-23.9,
COC(=O)[C@@H]1[C@@H](CO)[C@@H]2Cn3c(ccc(-c4cccc(OC)c4)c3=O)[C@H]1N2C(=O)c1cnccn1,/,/,/,-4.8,11.4,/,
CCCCCCCSc1cc(OC)c(CCN(C)C)cc1OC,49.9*,32.5,i,/,/,56.3*,Casp3 counter=-2.7;UBC13 confirm=56.1*;Apaf-1 inh conf=12.7;Rh110 quench=10.8
O=C(O)[C@@H]1[C@@H](CO)[C@@H]2Cn3c(ccc(C4=CCCC4)c3=O)[C@H]1N2C(=O)Cc1ccccn1,/,/,/,-25.3,5.8,/,
CN1CCN(c2ccc([N+](=O)[O-])c(N/N=C3\CN4CCC3CC4)c2)CC1,-82.6,42.3*,i,/,69.9*,-10.6,
Cc1ccc2c(c1)C1CN(C)CCC1N2C(=O)CCCN1C(=O)c2cccc3cccc(c23)C1=O (stereo unspecified),88.8*,-0.4,i,-5.9,10.9,-13.7,Casp3 counter=-1.6;UBC13 confirm=100.8*
Cc1ccc(C(=O)N[C@@H](C)CN2C3=NC[C@@H](Cc4ccccc4)N3C[C@H]2Cc2ccc(O)cc2)cc1Br,77.0*,7.7,/,31.1,/,27.9,Casp3 counter=-1.2;UBC13 confirm=75.7*
COC(=O)[C@H]1[C@H](CO)[C@H]2Cn3c(ccc(-c4ccccc4F)c3=O)[C@@H]1N2Cc1ccncc1,/,/,/,123.0*,5.8,/,
COC(=O)[C@H]1[C@H](CO)[C@H]2Cn3c(ccc(-c4ccccc4F)c3=O)[C@@H]1N2Cc1ccccc1,/,/,/,1.4,0.3,/,
